Assay results taken from the EternaBench riboswitch data.

Tested on: MS2 coat protein
Assay: apparent Kd, MS2 coat protein; higher = weaker binding; RNA-MaP array; FMN 200 µM where present
Outline: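 Two titrations, one without ligand and one with constant ligand, were run with SNAP-549-labelled MS2 coat protein from 0.7 or 1.5 nM, doubling to 3 µM. The targets were designs transcribed by stalled E. coli RNA polymerase on Illumina sequencing-chip clusters, in 100 mM Tris-HCl pH 7.5, 80 mM KCl, 4 mM MgCl2, BSA, DTT, yeast tRNA and Tween-20. The apparent Kd is the median of filtered per-cluster binding-curve fits, with green signal normalised to red-channel RNA signal and control-cluster median Fmax.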

[1] = designed as: OFF switch for flavin mononucleotide, no ligand
[2] = ligand present: flavin mononucleotide, designed as: OFF switch for flavin mononucleotide
[3] = designed as: ON switch for flavin mononucleotide, no ligand
[4] = ligand present: flavin mononucleotide, designed as: ON switch for flavin mononucleotide

Row | Sequence | apparent Kd [1] [µM] | apparent Kd [2] [µM] | apparent Kd [3] [µM] | apparent Kd [4] [µM]
1 | CUGCCGUAGGAGAAGGACGGCGGGUUAUUUUUGUACAUGAGGAUCACCCAUGUAGGAUAUCCUACGUCAGGCAACCUACUACAG | 0.00726 | 0.0103 |  | 
2 | UCAAGUAUGUAGGAUAUCGAUGUCUUCGGACAUCGAGAAGGACGUACAUGAGGAUCACCCAUGUAACUUGCAUG | 0.0605 | 0.0374 |  | 
3 | GACAUACGCGAUCCUUGGACAUGAGGAUCACCCAUGUACCGGAAGGAUAUCCUUCGCAAAAGCUAGGAGAAGGUUCGGUAGGUC | 0.0261 | 0.0861 |  | 
4 | UGUCGGAGCAGAGGAUAUUACAUGAGGAUCACCCAUGUAUGAACCAAUAGCUGGAAACAGCAAUGUAAGAAGGCUGCUCCGACU | 0.013 | 0.174 |  | 
5 | GGUCGUCACAUUAACAUGAGGAUCACCCAUGUGAAAACACAUGAGGAUAUGCAUCCUAAUUGGAUGCAGAAGGCAUGGACGACC |  |  | 0.0247 | 0.00628
6 | CUUUGGAUGUCAGGAUAUUGAAUCAUGGAUGGUAUCUUACAGUCUUACAUGAGGAUCACCCAUGUCGAGAAGGGAUAUCAGCUC | 0.00615 | 0.0105 |  | 
7 | CUUGUACAUGAGGAUCACCCAUGUUAGGAUAUCUCGCCGUCGGCUUGCCGACGGUAUUAGAGAAGGGACUAGGG | 0.0354 | 0.0395 |  | 
8 | UUCUAACGAGGAUAUCGAUGGUGGAACAUGAGGAUCACCCAUGUAUGAGAUAUUGUAGUUCGAGAAGGCGUUCAGU | 0.0421 | 0.0325 |  | 
9 | AUCUCAGGACGAGGAUAUCAAUACAUGAGGAUCACCCAUGUAUUACUACUGUGAUCCUUCAAGGCUGAGAAGGCGUCCCAAAUG | 0.0207 | 0.0378 |  | 
10 | GAGUUUACGUUUGUCACUUUGCGAGAGGAUAUGGAAAACUUGACAUGAGGAUCACCCAUGUUUUAUCAGAAGGCUCGAGUACGA |  |  | 0.0102 | 0.00609
11 | AGACCCUGAACGAAAUCAUACAGUCAGGAUAUACAUGAGGAUCACCCAUGUGCGUACCAACUCGUGUAGAAGGGACUUUCAGGG | 0.0123 | 0.0302 |  | 
12 | AGGUUUGGAGAGAAGGGCUAAUGGGUUUCGUUUGAGGUAUUCGCAACAUGAGGAUCACCCAUGUAGCAGGAUAUCUCAAAACUA | 0.00488 | 0.00795 |  | 
13 | AUAUUUAUAUAUUUGGCAAGAAUCAGAAGGCGUUACAUGAGGAUCACCCAUGUUUUGUAUAGUAACGAGGAUAUGAUAUGGAAA | 0.0188 | 0.0142 |  | 
14 | AUAAUUUUAUAUAUCAUUUUAAUCAGAAGGCAUAACAUGAGGAUCACCCAUGUAAAUUAUUGUUAUGAGGAUAUGAAUUGGUUA | 0.0144 | 0.0548 |  | 
15 | CCUUUGUCAGGAUAUCAGAACGCGCUCGUAGGGAGCGCGAAUGAGAAGGGACAUGAGGAUCACCCAUGUAAAGA | 0.0947 | 0.492 |  | 
16 | AAAUUUUGUCAAGGAUAUGUAUAAAAGAGAAGAAAACAUGAGGAUCACCCAUGUAUAUGGUGGGAACAGAAGGUGAUUAAGUAA | 0.354 | 0.271 |  | 
17 | UGUCGGAGCAGAGGAUAUUACAUGAGGAUCACCCAUGUAUGAACCAAUAGCUGGAAACAGCAAUGUAAGAAGGCUGCUACGACA | 0.0122 | 0.153 |  | 
18 | GUAGCAUAAUUAGGAUAUUCAGCGAAUAGAUUGACAUGAGGAUCACCCAUGUGGCGAAAGCCUAGGGAGAAGGGAUAAUGCUAC |  |  | 0.254 | 0.12
19 | CGCUGUCACGCAGGAUAUGCAUUGGAUUCCAAUGCAGAAGGGCGAUUACAUGAGGAUCACCCAUGUGUUGACAGUGAAGAAGAG |  |  | 1.25 | 0.0763
20 | UAUACUUACGAAGGAUAUGGUUACAUGAGGAUCACCCAUGUAUGUAUAUUGAUCUAGUAUUUUAACCAGAAGGUCGUGAGUAUA | 0.0655 | 0.0534 |  | 
21 | UGGGUCCCAGUCAGGAUAUCGUGCUUUUACAUGCACGAGAAGGGACAUGAGGAUCACCCAUGUCAAGGCGGUCA | 0.102 | 0.33 |  | 
22 | CGCAACAUACAGAAGGAGUAAAGGAGAAGUGUACUAGGAUAUGUUAACAUGAGGAUCACCCAUGUCGUUUGGGAUUUUGUUGCG | 0.383 | 0.0993 |  | 
23 | AAGAAAGUAUUGCGAGGGUAGGAGCAGGAUAUCCCAUUGGCCCUCACAUGAGGAUCACCCAUGUGGGAGAAGGGCUAUUACGUU | 0.00651 | 0.0132 |  | 
24 | CCGGAAGUAGAGGAUAUCGUAUCGGAUACGAUACGAGAAGGCUAUACAUGAGGAUCACCCAUGUGUCCUACCGG | 0.0246 | 0.0333 |  | 

Row | Sequence | apparent Kd [1] [µM] | apparent Kd [2] [µM] | apparent Kd [3] [µM] | apparent Kd [4] [µM]
25 | AAAUCAGCAGGAUAUGCGAUGUUAUGCUAGAUAGCGGGACCACAUGAGGAUCACCCAUGUAGAAGGGCUAGAUA | 0.0349 | 0.0168 |  | 
26 | UACGCGUAGGAGAAGGGCCCACUAUAGGGUAAGUGCUGUUCUCACAUGAGGAUCACCCAUGUGCGGCAGGAUAUCCACGCGUGC | 0.0116 | 0.0667 |  | 
27 | AAUAAGUGAGGAUAUGCGUCUGGUCCCGGGAGGGCUAUAUAACAUGAGGAUCACCCAUGUAGAAGGCACAAUAA | 0.0168 | 0.0139 |  | 
28 | AGUGUAUCCCUAGGAUAUGCACAUGAGGAUCACCCAUGUAAACCCGCGCAGGCUCUUCUCAUGUCGCAGAAGGAGGGACCCGGA | 0.311 | 0.0396 |  | 
29 | ACAUGUUUUACAGGAUAUGUUUUACAAUAAACAUUCAGUUAUUACGAUUAAACAGAAGGGUAUACAUGAGGAUCACCCAUGUAA | 0.0171 | 0.015 |  | 
30 | AAUAACAGAGGAUAUACUAUUUUAUGUGUUUAUUGUUUUAAACAUGAGGAUCACCCAUGUAGAAGGCUGAUUGA | 0.0773 | 0.114 |  | 
31 | GGAUGUCAAAGACAUCCAAAUCGAACAUGAGGAUCACCCAUGUAGGAUAUGCUACUCAAAGAGUAGCAGAAGGACAUGUGCUUU | 0.0415 | 0.223 |  | 
32 | GUGCAGGUAGGAUAUACGUGAGAGCCUUGUGGGCGUCUGGUACAUGAGGAUCACCCAUGUAGAAGGACCGGGCU | 0.0213 | 0.0775 |  | 
33 | UUUAUGUGAGGAUAUCAGUAGUAAAAAAAUAAAAUUACUACUGAGAAGGCACAUGAGGAUCACCCAUGUGCUUC | 0.0195 | 0.0151 |  | 
34 | GCCACAGCAGGAUAUUCAAUAAUUCACAUGAGGAUCACCCAUGUCGAGCGAAAGCUCGAGGGAGAAGGGCUGUGGC | 0.0395 | 0.0137 |  | 
35 | CAGUCUACAGGAUAUACAUGAGGAUCACCCAUGUGUAUUCACUUUCAGUAAUCCAUAUGUAGAAGGGUAGACUG | 0.0169 | 0.0342 |  | 
36 | UCGAUGCUAGGAUAUACUAAUACAACUACUGUAGUGUCUUCACAUGAGGAUCACCCAUGUAGAAGGAGCAUAUA | 0.0263 | 0.0203 |  | 
37 | CCAUCAGCGAACGUAUCGGUUGGACAUGAGGAUCACCCAUGUAGAAGGACAGGAGUAUUACGGCUGUAGGAUAUACAUUUAGUG | 0.0213 | 0.018 |  | 
38 | UGAACUAUGUAGAAGGCCCACAUUUAUAUGUAGGGAGGAUAUACAUGAGGAUCACCCAUGUAAAGAGCAAGAGGAUUUGACAGA | 0.0107 | 0.0196 |  | 
39 | UCUUAUUGCAAGGAUAUGCAAAUUAUUUUUUAAGCAGAAGGUGCAACAUGAGGAUCACCCAUGUUUCCGGGAAA | 0.0194 | 0.111 |  | 
40 | CAGAAGUCAGGAUAUGCUGCUCGUCACUUGCGUGAUGAGUAGCAGAAGGGACAUGAGGAUCACCCAUGUAAAGA | 0.0631 | 0.113 |  | 
41 | UCGAUAAGGAGAGGAUAUGGACAUGAGGAUCACCCAUGUACAUGGGAAUAUAUACUGAAUUUUUACUAGAAGGCUUACAUAAUU | 0.0164 | 0.0148 |  | 
42 | GGGCCCGGAGGAUAUACAAUGGGCCCGGGAAACCGGGUUUUACAUGAGGAUCACCCAUGUAGAAGGCCGGGUUU | 0.0145 | 0.0154 |  | 
43 | AAAUAAACUAGCAAAAUUUCCUCACAUGAGGAUCACCCAUGUAAGGAUAUCUGUCCUAAAAGGACAGAGAAGGUACGUGCUAGG | 0.00453 | 0.00463 |  | 
44 | GUCCGGCUGCCACAGGAUAUACGUGGAUCGACAUGAGGAUCACCCAUGUAUAUCCUAAUAAUUGCGUAGAAGGGUGGUCAGCCGG |  |  | 1.04 | 0.109
45 | UGAUAGCACAGAGGAUAUGCGUAGUGUUAUCACUACAUGAGGAUCACCCAUGUAGAAGGCUGUGCUAUCUAAGUCGGAAACGAC | 0.00633 | 0.00744 |  | 
46 | UUUUAUUAGUAAGGAUAUACUAGCGAUUAGCUUGUAGAAGGUACAGUCUUAUGUAUAACAUGUUAACAUGAGGAUCACCCAUGU |  |  | 0.0595 | 0.0361
47 | GUCAAGUGAGGAUAUGAUUGUACAACAGACUAGCGUCUGCAUCAGAAGGCACAUGAGGAUCACCCAUGUUUGUC | 0.0196 | 0.0162 |  | 
48 | AAUAAACUAGGAUAUACAUGAGGAUCACCCAUGUGUCGCCACGUGCUUGCUCACUCGUGUAGAAGGAGUACGGA | 0.0385 | 0.0731 |  | 
